Results collected from several papers.
Each line is one published result; the experiments were not run side by side.
Sample: plasma

Cc1ccc(C(=O)Nc2ccc(CN3CCN(C)CC3)c(C(F)(F)F)c2)cc1C#Cc1cnc2[nH]ncc2c1 — Tmax (human; oral; 20 mg; healthy volunteers): 8 h
COc1ccc([C@@H](O)c2cc(-c3ncnc4cc(N5CCOCC5)ccc34)c(F)cc2Cl)nn1 — Tmax (human; oral; 250 mg; single dose, patients): 1.03 h
CN1CC[C@@H](c2c(O)cc(O)c3c(=O)cc(-c4ccc(C(F)(F)F)cc4Cl)oc23)[C@@H]1CO — Tmax (human; oral; 50 mg; patients): 4.1 h
Cl.[2H]C([2H])([2H])CC(=O)c1cnc(NC(=O)C2CC2)cc1Nc1cccc(-c2ncn(C([2H])([2H])[2H])n2)c1OC — Tmax (human; oral; 10 mg; multiple doses, once daily, fasted): 1.6 h
CNC(=O)n1ccc2cc(Oc3ccnc(NC(=O)c4ccc(C5CCN(CCO)CC5)cc4)c3)c(OCCOC)cc21 — Tmax (human; oral; 35 mg; single dose, healthy volunteers): 2 h
NS(=O)(=O)OC[C@@H]1C[C@@H](n2ccc3c(N[C@H]4CCc5ccccc54)ncnc32)C[C@@H]1O — Tmax (human; intravenous; 15 mg/m²; patients): 1.13 h
Cn1cc(Nc2nc(N)nc(-c3cccc(-n4ccc5cc(C6CC6)cc(F)c5c4=O)c3CO)n2)cn1 — Tmax (human; oral; 300 mg; single dose, fasted, healthy volunteers): 2 h
NC(=S)NN=Cc1ncccc1N — Tmax (human; oral; 100 mg): 0.9 h
CC(C)n1c(Nc2cccnc2)nc2cnc(Nc3ccc(N4CCN(C)CC4)cc3)nc21 — Tmax (male human; oral; 150 mg; single dose, healthy volunteers): 1.5 h
